Bioassay records from PubChem.
S100A4 inh HTS – inhibitors of human S100A4 binding to myosin IIA peptide. 360,000 compounds, 0.14% hits. P26447. S100A4/TAMRA-MyoIIA peptide fluorescence polarization. inhibition, % at 10.7 µM;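 active means mean inhibition of at least 70% across replicates, with every replicate also reaching that level; inconclusive means mean inhibition reaches 70% but some replicates fall short; inactive means mean inhibition below 70%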
Target sequence (P26447 whole entry, looked up): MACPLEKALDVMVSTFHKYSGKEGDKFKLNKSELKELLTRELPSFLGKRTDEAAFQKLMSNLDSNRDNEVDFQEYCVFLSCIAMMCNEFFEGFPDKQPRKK
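Material: S100A4 monomer protein | Medium: HEPES pH 7.2 with CaCl2, KCl, NaCl, DTT, Triton | Reagent: Labelled myosin peptide probe, 5 nM | Doses: One dose per compound | Times: 5 min incubation before reading | Benchmarks: Neutral control DMSO, positive control TFP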
DENV2 CPE – protects cells from dengue virus 2 cytopathic effect | DENV2-infected cells, cytopathic effect rescue, plate reader | CPE inhibition, % at 9.99 µM | 350,000 compounds, 1.7% hits; in the data active means CPE inhibition above about 20%, passing the limit was not always enough; inconclusive means no clear call, values can overlap the other calls; tested in BHK-21 cells;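 further: 0% = median of neutral control wells and 100% = median of positive control wells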
E-sel inducer – E-selectin induction on HUVECs; P16581; HUVEC E-selectin immunofluorescence imaging; normalized: neutral wells 0, TNF-alpha wells 100; activation, % at 7.58 µM; 260,000 compounds, 0.37% hits; AID 686992;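 active means mean E-selectin-positive cell signal at least 10% of the positive control, reached in at least 60% of replicates, without over 20% cell loss; inconclusive means no rule given, readout overlaps actives, possibly toxicity-flagged; inactive means the rest, including those meeting only one limit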
Target sequence (P16581 whole entry, looked up): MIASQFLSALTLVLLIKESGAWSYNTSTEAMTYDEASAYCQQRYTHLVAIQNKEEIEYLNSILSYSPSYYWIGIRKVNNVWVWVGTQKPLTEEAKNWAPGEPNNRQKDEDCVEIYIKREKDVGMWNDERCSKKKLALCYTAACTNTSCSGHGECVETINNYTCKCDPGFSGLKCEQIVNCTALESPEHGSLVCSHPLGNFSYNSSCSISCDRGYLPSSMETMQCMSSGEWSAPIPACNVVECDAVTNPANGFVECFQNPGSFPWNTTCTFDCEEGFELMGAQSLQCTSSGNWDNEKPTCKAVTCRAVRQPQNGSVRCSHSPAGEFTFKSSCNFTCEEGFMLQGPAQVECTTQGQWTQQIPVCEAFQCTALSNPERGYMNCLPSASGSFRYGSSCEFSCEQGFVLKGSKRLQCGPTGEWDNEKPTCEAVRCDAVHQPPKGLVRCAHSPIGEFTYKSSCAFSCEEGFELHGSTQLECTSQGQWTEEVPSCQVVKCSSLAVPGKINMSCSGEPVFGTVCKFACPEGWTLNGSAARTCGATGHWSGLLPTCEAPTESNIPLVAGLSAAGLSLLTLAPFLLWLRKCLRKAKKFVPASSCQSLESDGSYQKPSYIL
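Read-out: % PE-positive cells | Test system: HUVEC | Doses: One compound dose added by pin transfer | Buffer or medium: EGM-2 over gelatin coat | Signal: Immunofluorescence imaging | Benchmarks: TNF-alpha, DMSO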
XiGFP reactiv – reactivates the inactive X chromosome in mouse fibroblasts; XiGFP mouse fibroblasts, % GFP-positive cells imaging, 3 d; cells co-treated with 5-aza-dC sensitizer; scaled so ellipticine positive control = 100%; activation, % at 7.58 µM; 360,000 compounds, 0.055% hits; AID 743238;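 active means mean normalized replicate activation at least 10% and every replicate at or above 10%; inconclusive means only one of the two criteria met; inactive means mean below 10% and not all replicates reach 10%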;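 further: 0% = median of on-plate neutral control wells and 100% = ellipticine 6 µM median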
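assay system = SV40-immortalized XiGFP fibroblast cells, line 68-5-11 | buffer or medium = DMEM plus 5-aza-dC sensitizer | doses = single-point pinned compound dosing | times = 3-day compound exposure, then 15 min fixation at room temperature | benchmarks = positive control ellipticine, 6 µM final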
* marks the source's active call; other numbers are inactive results. Rows were chosen to be rich in hits. Some 2% of all compounds tested hit in one or more screens of this group.

Screening Cc1noc(C)c1NC(=O)N(C)C[C@H]1OCCCC[C@H](C)Oc2ccc(NC(=O)NC(C)C)cc2C(=O)N([C@H](C)CO)C[C@@H]1C returned S100A4 inh HTS 28.5, DENV2 CPE 102.0*, E-sel inducer -0.1 and XiGFP reactiv 0.0.
Screening C[C@@H]1CN([C@H](C)CO)C(=O)c2cc(N(C)C)ccc2O[C@@H](C)CCCCO[C@@H]1CN(C)C(=O)NC1CCCCC1 returned S100A4 inh HTS 104.1*, DENV2 CPE inconclusive, E-sel inducer -0.3 and XiGFP reactiv 0.1.
O=C1CN(Cc2ccc(F)cc2)C[C@@H]2[C@@H](c3ccc(-c4ccccc4F)cc3)[C@H](CO)N12 was read as S100A4 inh HTS 111.7*, DENV2 CPE 6.7, E-sel inducer -0.3 and XiGFP reactiv 0.1.
Screening COC(=O)c1ccc(NS(=O)(=O)c2ccc(-c3cc(C)no3)s2)cc1 returned S100A4 inh HTS -0.9, DENV2 CPE -5.1, E-sel inducer -0.1 and XiGFP reactiv 0.1.
Cc1cccc(NC(=O)c2cccc(S(=O)(=O)N(C)C3CCCCC3)c2)n1 was read as S100A4 inh HTS 0.4, DENV2 CPE 20.9*, E-sel inducer -0.2 and XiGFP reactiv 0.0.
For CCC(=O)N1CC(=O)N2[C@H](CO)[C@@H](c3ccc(-c4ccc(C#N)cc4)cc3)[C@H]2C1 the results were DENV2 CPE 12.2, E-sel inducer -0.3 and XiGFP reactiv 0.0.
`O=C(Cc1ccccc1)N1CC[C@H]2[C@H](CO)Nc3ccc(C#Cc4cccc(F)c4)cc3[C@H]21` gave S100A4 inh HTS -0.6, DENV2 CPE 3.1, E-sel inducer 0.0 and XiGFP reactiv 0.0.
Screening C[C@H](CO)N1C[C@H](C)[C@@H](CN(C)C(=O)Nc2cccc(F)c2)Oc2ncc(C3=CCCCC3)cc2C1=O returned S100A4 inh HTS 2.5, DENV2 CPE 20.4*, E-sel inducer 0.2 and XiGFP reactiv -0.2.
`CCCCc1cn(C[C@H](Cc2ccccc2)NC(=O)N[C@H](CO)CCc2oc(C(C)=O)c(C(=O)OC)c2C(=O)OC)nn1` gave S100A4 inh HTS -31.0 and DENV2 CPE 22.0*.
Screening CCc1cccc(C)c1NC(=O)CCN1C(=O)NC(C)(C)C1=O returned S100A4 inh HTS -2.1, DENV2 CPE 3.4, E-sel inducer -0.1 and XiGFP reactiv 0.1.
`COc1cccc(NC(=O)N[C@@H]2C=C[C@@H](CC(=O)NCc3ccncn3)O[C@@H]2CO)c1` gave S100A4 inh HTS 90.0*, DENV2 CPE -3.8, E-sel inducer -0.3 and XiGFP reactiv 0.1.
Screening C/C=C/c1ccccc1[C@H]1[C@@H](C#N)N(C(=O)NC2CCCC2)[C@H]1CO returned S100A4 inh HTS 3.8, DENV2 CPE 60.5*, E-sel inducer 0.1 and XiGFP reactiv 0.0.
`COc1cc2cc(CCCOC(=O)CCCC(=O)O)oc(=O)c2cc1OC` gave S100A4 inh HTS 3.1, DENV2 CPE 38.0*, E-sel inducer 0.0 and XiGFP reactiv 0.0.
For Cc1cc(C)n(C2CCCCC2OC(=O)CCc2ccccc2)n1 (stereo not drawn) the results were S100A4 inh HTS 0.2, DENV2 CPE 0.7 and XiGFP reactiv 0.0.
CCC(=O)N1C[C@H](C)[C@H](OC)CN(C)C(=O)c2cc(NC(=O)c3cnccn3)ccc2OC[C@H]1C was read as S100A4 inh HTS -12.1, DENV2 CPE 24.5*, E-sel inducer 0.3 and XiGFP reactiv 0.2.
`O=C(O)c1ccc(N=NN2CCCC2)cc1` gave S100A4 inh HTS 9.6, DENV2 CPE -1.5 and XiGFP reactiv 0.1.
Cc1ccc(OCC(=O)N(Cc2ccco2)C2CCS(=O)(=O)C2)cc1 (stereo not drawn) was read as S100A4 inh HTS -9.7, DENV2 CPE 8.8 and XiGFP reactiv 0.1.
OCC[C@@H]1C[C@@H](O)[C@H](O)[C@@]2(CCc3ccccc3O2)O1 was read as S100A4 inh HTS -3.3, DENV2 CPE -5.0, E-sel inducer 0.2 and XiGFP reactiv 0.0.
`Cc1ccc(S(=O)(=O)Nc2cccc3c2O[C@@H](CN(C)S(=O)(=O)c2cn(C)cn2)[C@@H](C)CN([C@H](C)CO)C3=O)cc1` gave S100A4 inh HTS -14.6, DENV2 CPE 0.0, E-sel inducer 4.7 and XiGFP reactiv -1.3.
`CCC(=O)N(C)C[C@H]1Oc2cc(Br)ccc2S(=O)(=O)N([C@@H](C)CO)C[C@H]1C` gave S100A4 inh HTS -7.2, DENV2 CPE -5.4, E-sel inducer 0.8 and XiGFP reactiv 0.5.
Screening CN(C[C@H]1[C@H](c2ccccc2)[C@@H](CO)N1C(=O)C1CC1)C(=O)c1ccccn1 returned DENV2 CPE inconclusive, E-sel inducer 0.0 and XiGFP reactiv 0.0.
`Cc1ccc(-c2nc(NCCCO)c3ccccc3n2)cc1` gave S100A4 inh HTS 3.0, DENV2 CPE 31.3* and XiGFP reactiv -0.2.
For Oc1c(C(c2ccccc2)N2CCN(Cc3ccccc3)CC2)sc2ncnn12 (stereo not drawn) the results were S100A4 inh HTS 2.0, DENV2 CPE -0.6, E-sel inducer 0.0 and XiGFP reactiv 0.0.
For COc1ccc(-c2cc(-c3ccc(Cl)cc3)c(C#N)c(SCC(=O)O)n2)cc1 the results were S100A4 inh HTS -1.4, DENV2 CPE 61.2* and XiGFP reactiv 0.0.
For C[C@@H]1CN([C@@H](C)CO)C(=O)Cc2cc(NS(=O)(=O)c3ccccc3)ccc2O[C@@H]1CN(C)S(C)(=O)=O the results were S100A4 inh HTS -10.3, DENV2 CPE 24.2*, E-sel inducer -0.5 and XiGFP reactiv 0.0.
`C[C@H](CO)N1C[C@H](C)[C@H](CN(C)S(C)(=O)=O)Oc2ccc(NS(=O)(=O)c3ccccc3)cc2CC1=O` gave S100A4 inh HTS -8.1, DENV2 CPE 19.0, E-sel inducer 0.1 and XiGFP reactiv 0.0.
Screening Cc1ccc(S(=O)(=O)Nc2cccc3c2O[C@@H](CN(C)C(=O)NC(C)C)[C@H](C)CN([C@@H](C)CO)C3=O)cc1 returned S100A4 inh HTS -6.8, DENV2 CPE 6.8, E-sel inducer 0.9 and XiGFP reactiv -0.4.
Screening O=C(C1CCCCC1)N1CC2(C1)[C@H](c1ccccc1)[C@H](CO)N2C(=O)c1cccnc1 returned S100A4 inh HTS -10.0, DENV2 CPE 27.7*, E-sel inducer 0.2 and XiGFP reactiv 0.0.
For COc1ccc(NC(=O)N(C)C[C@@H]2OCCCC[C@@H](C)Oc3ccc(NC(=O)NC(C)C)cc3C(=O)N([C@H](C)CO)C[C@@H]2C)cc1 the results were S100A4 inh HTS 1.6, DENV2 CPE -3.0, E-sel inducer 0.1 and XiGFP reactiv -1.0.
Screening C[C@@H]1CN([C@@H](C)CO)C(=O)c2cc(C#CC3CC3)cnc2O[C@H]1CN(C)C(=O)Cc1ccccn1 returned S100A4 inh HTS -12.5, DENV2 CPE -6.4, E-sel inducer 3.8 and XiGFP reactiv -0.5.
